Vif imaging: HIV Vif inhibition | HEK293T cells, Vif self-association by quenched fluorescence, imaging, 24 h | inhibition, % at 7.49 µM | actives 0.35% (n = 340,000) | AID 602346; in the data active means inhibition above about 50%, passing the limit was not always enough
TAG inh: inhibitors of triacylglycerol accumulation; H9c2 cells, Nile Red lipid (TAG) fluorescence; cells loaded with 200 µM oleic acid; inhibition, % at 12.5 µM; actives 0.66% (n = 230,000);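 active means pattern-corrected inhibition of lipid staining of at least 50% with the nuclear-stain viability signal not falling by more than 50%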;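 further: 0% = DMSO wells and 100% = triacsin C control wells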
SR-BI uptake up: enhances SR-BI lipid uptake from DiI-HDL; CHO ldlA[mSR-BI] cells, DiI-HDL uptake fluorescence, 3 h; 100 = double the neutral-control signal; actives 0.096% (n = 320,000); activation, % at 12.5 µM;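 active means mean replicate activation of at least 60% and every replicate at or above 60%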;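 further: 0% = median plate neutral-control signal and 100% = twice that signal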
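Test system: SR-BI-overexpressing, LDLR-lacking CHO cells; Also added: labelled HDL, 10 µg/mL; Measured by: bottom-read cell fluorescence after medium removal, ex 550/em 595 nm; Timing: 3 h uptake period with compound, 37 °C; Buffer or medium: F12, 0.5% BSA, 25 mM HEPES; Doses: single compound concentration, delivered by pin transfer.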
SR-BI DiI inh: inhibitors of mouse SR-BI mediated HDL lipid uptake; Q61009; ldlA[mSR-BI] CHO cells, DiI-HDL uptake fluorescence, 3 h; inhibition, % at 12.5 µM; actives 0.96% (n = 320,000);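 active means mean replicate inhibition of at least 70% and a set share of replicates each scoring 70 or more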;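 further: 0% = median of neutral control wells and 100% = median of positive control wells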
Target sequence (Q61009 whole entry, looked up): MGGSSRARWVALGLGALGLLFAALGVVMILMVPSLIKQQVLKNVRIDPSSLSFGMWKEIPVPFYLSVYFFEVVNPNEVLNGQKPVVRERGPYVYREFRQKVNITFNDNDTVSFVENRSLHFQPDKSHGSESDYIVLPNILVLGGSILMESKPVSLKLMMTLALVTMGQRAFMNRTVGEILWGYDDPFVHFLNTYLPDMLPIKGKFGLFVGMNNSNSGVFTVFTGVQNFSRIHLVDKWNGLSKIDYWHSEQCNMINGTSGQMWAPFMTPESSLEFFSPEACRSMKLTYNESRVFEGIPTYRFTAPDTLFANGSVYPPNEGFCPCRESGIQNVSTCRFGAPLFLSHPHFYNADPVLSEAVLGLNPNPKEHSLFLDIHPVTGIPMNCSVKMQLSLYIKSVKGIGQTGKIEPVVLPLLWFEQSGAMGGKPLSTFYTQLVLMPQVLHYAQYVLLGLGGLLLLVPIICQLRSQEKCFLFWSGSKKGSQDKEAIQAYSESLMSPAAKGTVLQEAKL
SMARCA2 activ: SMARCA2 function activation, primary screen | actives 1% (n = 370,000) | MG213 cells, MMTV-luciferase reporter, dexamethasone, overnight | AID 652017 | activation, % at 9.1 µM; in the data active means activation above about 7.8%;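 further: 0% = vehicle wells and 100% = reference activator wells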
Starred values were filed as active, the others as inactive. The list is not random: actives were taken first. Their share in the collection is about 2.5%.

For CCOC(=O)CNC(=O)CSc1nc2ccccc2c(=O)n1-c1ccc(Cl)cc1 the results were SMARCA2 activ -5.
For N#Cc1cc(O)c(-n2nnc3ccccc32)cc1C#N the results were TAG inh 5, SR-BI uptake up 9, SR-BI DiI inh -9 and SMARCA2 activ -1.
For CCOC(=O)c1c(NC(=O)C(=O)N/N=C/c2ccccc2O)sc2c1CCCCC2 the results were Vif imaging -13, SR-BI uptake up -127, SR-BI DiI inh 127* and SMARCA2 activ 0.
O=C(Nc1ccccc1)N1CCC(c2ccccc2)C1 (stereo unspecified) was read as Vif imaging 10 and SMARCA2 activ 7.8*.
`C#CCOCCOCCOCCNc1nc(N2CCN(C(=O)CCCCCCCCCCNC(=O)[C@H]([C@@H](C)CC)n3cc(CCCCCN)nn3)CC2)nc(N2CCN(C(=O)CCCCCCCCCCNC(=O)[C@H]([C@@H](C)CC)n3cc(CCCCN=C(N)N)nn3)CC2)n1` gave Vif imaging active, TAG inh 19, SR-BI uptake up -40 and SR-BI DiI inh 40.
Cc1nc(C)n(CC(=O)N2CCCC(C(=O)c3ccc(C(F)(F)F)cc3)C2)n1 (stereo unspecified) was read as Vif imaging 96*, SR-BI uptake up 16, SR-BI DiI inh -16 and SMARCA2 activ 1.
C[C@@H]1CCN(C2CC2)S(=O)(=O)c2c(cccc2N2CCC[C@@H]2CO)O1 was read as SMARCA2 activ 0.
`Cc1cc(/C=C\c2ccc3cc(N(C)C)ccc3[n+]2C)c(C)n1-c1ccccc1` gave TAG inh -110, SR-BI uptake up 166* and SR-BI DiI inh -166.
O=C(Nc1ccc2oc(-c3cccnc3)nc2c1)c1ccc(Br)o1 was read as Vif imaging 11, TAG inh 5, SR-BI uptake up -58, SR-BI DiI inh 58 and SMARCA2 activ 3.
Screening Cn1nc2sc3ccccc3n2c(=O)c1=O returned Vif imaging -6, TAG inh 6, SR-BI uptake up 15, SR-BI DiI inh -15 and SMARCA2 activ -5.
For CN(C)Cc1csc(NC(=O)Nc2ccccc2Oc2ccccc2)n1 the results were Vif imaging -7, TAG inh 9 and SMARCA2 activ 7.9*.
COC(=O)c1ccc(S(=O)(=O)N2CCC(NC(=O)CCC3CCCC3)CC2)cc1 was read as SMARCA2 activ -2.
Screening O=C(NNC(=O)c1ccccc1O)c1cc2ccccc2o1 returned Vif imaging 7, TAG inh -9, SR-BI uptake up -145, SR-BI DiI inh 145* and SMARCA2 activ 2.
`COc1ccccc1C=NN=C(NN=Cc1ccccc1OC)NN=Cc1ccccc1OC` gave Vif imaging -21, TAG inh 56*, SR-BI uptake up -27, SR-BI DiI inh 27 and SMARCA2 activ -3.
COc1ccc([C@H]2N[C@]3(CCCN(Cc4ccc(Br)cc4)C3=O)[C@H]3C(=O)N(C)C(=O)[C@@H]23)cc1 was read as Vif imaging -2, TAG inh -1 and SMARCA2 activ -1.
`Cc1cccc(-n2c(SCC(=O)N(C)C3CCS(=O)(=O)C3)nc3ccccc3c2=O)c1C` (stereo unspecified) gave Vif imaging -14, TAG inh 18, SR-BI uptake up -6, SR-BI DiI inh 6 and SMARCA2 activ 0.
Screening COc1cc(-c2cnc3c(NC=O)cc(-c4ccccc4)cn23)cc(OC)c1OC returned Vif imaging 74*, TAG inh 45 and SMARCA2 activ -2.
`O=C(c1ccncc1)N1N=C(c2ccc(Cl)cc2)CC1c1ccccc1O` (stereo unspecified) gave Vif imaging -3, SR-BI uptake up -82, SR-BI DiI inh 82* and SMARCA2 activ 4.
For COc1cc(OC)cc(-c2c(-c3cccs3)c3cc(-c4ccc5[nH]ccc5c4)ccc3n2C)c1 the results were Vif imaging 2, SR-BI uptake up -80, SR-BI DiI inh 80* and SMARCA2 activ -2.
Screening CC(C)(C)NC(=O)C(c1ccc(-c2ccccc2)cc1)N(C[C@H]1CC[C@@H]([C@@H]2CC[C@H](CO)O2)O1)C(=O)c1cccc(Cl)c1 (stereo partly specified) returned TAG inh 34, SR-BI uptake up -42, SR-BI DiI inh 42 and SMARCA2 activ -5.
Cc1ccc(-c2cc(-c3nnc4sc(Cc5cccs5)nn34)[nH]n2)cc1 was read as SMARCA2 activ -5.
Screening COc1cc(NC(=S)NC(=O)c2ccccc2F)ccc1NC(=O)c1cccs1 returned Vif imaging -16, TAG inh 4, SR-BI uptake up -83, SR-BI DiI inh 83* and SMARCA2 activ -1.
For CCOC(=O)[C@@]12CCC3=C1N(CCC3)C(=O)[C@H](CC(=O)NCC13CC4CC(CC(C4)C1)C3)C2 the results were SMARCA2 activ -2.
For O=C(NCc1ccco1)c1ccc(CS(=O)c2ccccc2Cl)o1 (stereo unspecified) the results were TAG inh 2 and SMARCA2 activ 0.
For COc1ccc(NC(=O)C(F)(F)F)cc1OC the results were Vif imaging 2, TAG inh -13, SR-BI uptake up -78, SR-BI DiI inh 78* and SMARCA2 activ -1.
`CCOCCOC(=O)c1[nH]c2c(c1C)C(=O)CC(c1ccccc1)C2` (stereo unspecified) gave Vif imaging 12, SR-BI uptake up -51, SR-BI DiI inh 51 and SMARCA2 activ 2.
Cc1ccccc1Cn1ccc(NC(=O)c2onc(C)c2Cl)n1 was read as Vif imaging -6, TAG inh -21, SR-BI uptake up -6, SR-BI DiI inh 6 and SMARCA2 activ 7.8*.
Screening O=C1c2cccc(OCc3ccc(F)cc3)c2CCN1Cc1ccccc1 returned Vif imaging 2, SR-BI uptake up -25, SR-BI DiI inh 25 and SMARCA2 activ -6.
`CC1=Nc2ccc3ccccc3c2C1(C)C` gave Vif imaging 53*, TAG inh -47, SR-BI uptake up -2, SR-BI DiI inh 2 and SMARCA2 activ -2.
O=C(NNC(=O)C1CCN(S(=O)(=O)c2c(Cl)cccc2Cl)CC1)c1ccccc1O was read as Vif imaging 2, TAG inh -11, SR-BI uptake up -103, SR-BI DiI inh 103* and SMARCA2 activ -4.
`O=C(NNC(=O)C1CCN(S(=O)(=O)c2ccccc2)CC1)c1ccccc1O` gave Vif imaging 1, TAG inh -6, SR-BI uptake up -83, SR-BI DiI inh 83* and SMARCA2 activ 1.
Cc1[nH]n(-c2ccccc2)c(=O)c1N=Nc1cccc(Cl)c1 was read as Vif imaging 2, SR-BI uptake up -6, SR-BI DiI inh 6 and SMARCA2 activ -3.
